Results reported in ChEMBL document CHEMBL3997766, “Synthesis and pre-clinical studies of new amino-acid ester thiazolide prodrugs” (Eur J Med Chem, 2017).

Assays:
[1] = Prodrug activation at room temperature after 3 weeks assessed as tizoxanide formation by NMR method
[2] = Drug excretion in po dosed human urine; assay type: ADME, organism-based; conditions: read-out: Drug excretion
[3] = Drug excretion in po dosed human faeces; assay type: ADME, organism-based, Feces; conditions: read-out: Drug excretion
[4] = Oral bioavailability in human; assay type: ADME, organism-based; conditions: in vivo
[5] = system: Plasma; experiment: Drug metabolism in Sprague-Dawley rat assessed as tizoxanide-glucuronide formation in plasma at 30 mg/kg, po administered as single dose measured after 5 mins; assay type: ADME, organism-based; conditions: in vivo
Method in brief: (§1)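 Plasma tizoxanide and tizoxanide glucuronide were measured and PK parameters derived. AUCs were dose-corrected to 30 mg/kg for bioavailability.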

[6] = system: Rattus norvegicus; experiment: Cmax in Sprague-Dawley rat assessed as Tizoxanide level in plasma at 30 mg/kg, po administered as single dose; assay type: ADME, organism-based; parameters: dose 30 mg/kg, route oral; conditions: in vivo
Method in brief: (§2)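 Rats in groups of three received one compound as a single oral dose (30 mg/kg) or a single intravenous injection (6 mg/kg), with four compounds studied separately. Serial blood samples were drawn at 5, 10, 15 and 30 min and at 1, 2, 4, 8, 23 and 24 h post-dose. Plasma parent drug and metabolites were quantified and PK parameters were derived.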

[7] = system: Rattus norvegicus; experiment: AUC (0 to t) in Sprague-Dawley rat assessed as Tizoxanide level at 30 mg/kg, po administered as single dose; assay type: ADME, organism-based; conditions: in vivo; method in brief: as §1
[8] = system: Rattus norvegicus; experiment: Cmax in Sprague-Dawley rat assessed as Tizoxanide level in plasma at 6 mg/kg, iv administered as single dose; assay type: ADME, organism-based; parameters: dose 6 mg/kg, route intravenous; conditions: in vivo; method in brief: as §2
[9] = system: Rattus norvegicus; experiment: Elimination half life in Sprague-Dawley rat assessed as Tizoxanide level in plasma at 6 mg/kg, iv administered as single dose; assay type: ADME, organism-based; conditions: in vivo; method in brief: as §1
[10] = system: Rattus norvegicus; experiment: Cmax in Sprague-Dawley rat assessed as Tizoxanide-glucuronide level in plasma at 6 mg/kg, iv administered as single dose; assay type: ADME, organism-based; parameters: dose 6 mg/kg, route intravenous; conditions: in vivo; method in brief: as §2
[11] = system: Rattus norvegicus; experiment: Tmax in male Sprague-Dawley rat assessed as Tizoxanide-glucuronide level in plasma at 6 mg/kg, iv administered as single dose; assay type: ADME, organism-based; conditions: in vivo; method in brief: as §1
[12] = system: Rattus norvegicus; experiment: AUC (0 to t) in male Sprague-Dawley rat assessed as Tizoxanide-glucuronide level in plasma at 6 mg/kg, iv administered as single dose; assay type: ADME, organism-based; conditions: in vivo; method in brief: as §1
[13] = system: Rattus norvegicus; experiment: Tmax in female Sprague-Dawley rat assessed as Tizoxanide-glucuronide level in plasma at 6 mg/kg, iv administered as single dose; assay type: ADME, organism-based; conditions: in vivo; method in brief: as §1
[14] = system: Rattus norvegicus; experiment: Tmax in male Sprague-Dawley rat assessed as Tizoxanide level in plasma at 30 mg/kg, po; assay type: ADME, organism-based; conditions: in vivo; method in brief: as §1
[15] = system: Rattus norvegicus; experiment: Tmax in female Sprague-Dawley rat assessed as Tizoxanide level in plasma at 30 mg/kg, po; assay type: ADME, organism-based; conditions: in vivo; method in brief: as §1
[16] = system: Rattus norvegicus; experiment: Cmax in Sprague-Dawley rat assessed as tizoxanide-glucuronide level in plasma at 30 mg/kg, po administered as single dose; assay type: ADME, organism-based; parameters: dose 30 mg/kg, route oral; conditions: in vivo; method in brief: as §2
[17] = system: Rattus norvegicus; experiment: Tmax in male Sprague-Dawley rat assessed as tizoxanide-glucuronide level in plasma at 30 mg/kg, po administered as single dose; assay type: ADME, organism-based; conditions: in vivo; method in brief: as §1
[18] = system: Rattus norvegicus; experiment: Tmax in female Sprague-Dawley rat assessed as tizoxanide-glucuronide level in plasma at 30 mg/kg, po administered as single dose; assay type: ADME, organism-based; conditions: in vivo; method in brief: as §1
[19] = system: Rattus norvegicus; experiment: AUC (0 to t) in Sprague-Dawley rat assessed as tizoxanide-glucuronide level in plasma at 30 mg/kg, po administered as single dose; assay type: ADME, organism-based; conditions: in vivo; method in brief: as §1
[20] = system: Rattus norvegicus; experiment: AUC (0 to t) in Sprague-Dawley rat assessed as Tizoxanide level in plasma at 6 mg/kg, iv administered as single dose; assay type: ADME, organism-based; conditions: in vivo; method in brief: as §1
[21] = system: Plasma; experiment: Drug metabolism in Sprague-Dawley rat assessed as RM-4848 formation in plasma at 30 mg/kg, po measured at 0.25 to 0.5 post dose; assay type: ADME, organism-based; conditions: in vivo; method in brief: as §2
[22] = system: Rattus norvegicus; experiment: Elimination half life in Sprague-Dawley rat assessed as RM-4848 level in plasma at 30 mg/kg, po administered as single dose; assay type: ADME, organism-based; conditions: in vivo; method in brief: as §2
[23] = system: Rattus norvegicus; experiment: Cmax in Sprague-Dawley rat assessed as RM-4848 level in plasma at 30 mg/kg, po administered as single dose; assay type: ADME, organism-based; parameters: dose 30 mg/kg, route oral; conditions: in vivo; method in brief: as §2
[24] = system: Rattus norvegicus; experiment: AUC (0 to t) in Sprague-Dawley rat assessed as RM-4848 level in plasma at 30 mg/kg, po administered as single dose; assay type: ADME, organism-based; conditions: in vivo; method in brief: as §2
[25] = system: Rattus norvegicus; experiment: Tmax in Sprague-Dawley rat assessed as RM-4848-glucuronide level in plasma at 30 mg/kg, po administered as single dose; assay type: ADME, organism-based; conditions: in vivo
Method in brief: (§3)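 Rats in groups of three got a single oral dose (30 mg/kg) or a single intravenous injection (6 mg/kg). Serial blood samples were taken at 5, 10, 15 and 30 min and at 1, 2, 4, 8, 23 and 24 h post-dose for plasma drug and glucuronide levels. Bioavailability came from oral versus intravenous AUC after dose correction to 30 mg/kg.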

[26] = system: Rattus norvegicus; experiment: Cmax in Sprague-Dawley rat assessed as RM-4848-glucuronide level in plasma at 30 mg/kg, po administered as single dose; assay type: ADME, organism-based; parameters: dose 30 mg/kg, route oral; conditions: in vivo; method in brief: as §2
[27] = system: Rattus norvegicus; experiment: AUC (0 to t) in Sprague-Dawley rat assessed as RM-4848-glucuronide level in plasma at 30 mg/kg, po administered as single dose; assay type: ADME, organism-based; conditions: in vivo; method in brief: as §2
[28] = system: Rattus norvegicus; experiment: Elimination half life in Sprague-Dawley rat assessed as RM-4848-glucuronide level at 30 mg/kg, po administered as single dose; assay type: ADME, organism-based; conditions: in vivo; method in brief: as §2
[29] = system: Rattus norvegicus; experiment: Oral bioavailability in Sprague-Dawley rat assessed as RM-4848 level in plasma at 30 mg/kg administered as single dose; assay type: ADME, organism-based; conditions: in vivo
Method in brief: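 Groups of three rats received a single oral dose (30 mg/kg) or intravenous dose (6 mg/kg), with serial blood sampling from 5 min to 24 h. Absolute bioavailability came from the AUC after oral versus intravenous dosing, with the AUC corrected for dose to 30 mg/kg.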

[30] = system: Plasma; experiment: Drug metabolism in Sprague-Dawley rat assessed as RM-4848 formation in plasma at 6.4 mg/kg, iv measured at 1 to 4 hrs post dose; assay type: ADME, organism-based; conditions: in vivo
[31] = system: Rattus norvegicus; experiment: Elimination half life in Sprague-Dawley rat assessed as RM-4848 level in plasma at 6.4 mg/kg, iv; assay type: ADME, organism-based; conditions: in vivo
[32] = system: Rattus norvegicus; experiment: Drug metabolism in Sprague-Dawley rat assessed as RM-4848-glucuronide formation at 6.4 mg/kg, iv measured at 0.25 to 1 hrs post dose; assay type: ADME, organism-based; conditions: in vivo
[33] = system: Rattus norvegicus; experiment: Cmax in Sprague-Dawley rat assessed as RM-4848 level in plasma at 6 mg/kg, iv administered as single dose; assay type: ADME, organism-based; parameters: dose 6 mg/kg, route intravenous; conditions: in vivo; method in brief: as §2
[34] = system: Rattus norvegicus; experiment: AUC (0 to t) in Sprague-Dawley rat assessed as RM-4848 level in plasma at 6 mg/kg, iv administered as single dose; assay type: ADME, organism-based; conditions: in vivo; method in brief: as §2
[35] = system: Rattus norvegicus; experiment: Cmax in Sprague-Dawley rat assessed as RM-4848-glucuronide level at 6 mg/kg, iv administered as single dose; assay type: ADME, organism-based; parameters: dose 6 mg/kg, route intravenous; conditions: in vivo; method in brief: as §2
[36] = system: Rattus norvegicus; experiment: AUC (0 to t) in Sprague-Dawley rat assessed as RM-4848-glucuronide level at 6 mg/kg, iv administered as single dose; assay type: ADME, organism-based; conditions: in vivo; method in brief: as §2
[37] = system: Rattus norvegicus; experiment: Elimination half life in Sprague-Dawley rat assessed as RM-4848-glucuronide level at 6.4 mg/kg, iv; assay type: ADME, organism-based; conditions: in vivo
[38] = system: Plasma; experiment: Drug metabolism in Sprague-Dawley rat assessed as RM-4848-glucuronide formation in plasma at 6 mg/kg, iv administered as single dose; assay type: ADME, organism-based; conditions: in vivo; method in brief: as §2
[39] = system: Plasma; experiment: Drug metabolism in Sprague-Dawley rat assessed as RM4848-glucuronide formation in plasma at 30 mg/kg, po measured at 0.25 to 0.5 post dose; assay type: ADME, organism-based; conditions: in vivo; method in brief: as §2
[40] = system: Rattus norvegicus; experiment: Tmax in Sprague-Dawley rat assessed as RM-4848-glucuronide formation at 6.4 mg/kg, iv; assay type: ADME, organism-based; conditions: in vivo; method in brief: as §3
[41] = system: Rattus norvegicus; experiment: Drug level in Sprague-Dawley rat treated with RM5038 at 6.4 mg/kg, iv measured at 0.25 to 1 hrs post dose; assay type: ADME, organism-based; conditions: in vivo
[42] = system: Rattus norvegicus; experiment: Drug level in Sprague-Dawley rat treated with RM5064 at 6.4 mg/kg, iv measured at 0.25 to 1 hrs post dose; assay type: ADME, organism-based; conditions: in vivo

CC(C)[C@H](N)C(=O)Oc1ccccc1C(=O)Nc1ncc([N+](=O)[O-])s1
Drug metabolism [1]: 20%

CC(=O)Oc1ccccc1C(=O)Nc1ncc([N+](=O)[O-])s1 [NITAZOXANIDE]
dose excreted [2]: 33% | dose excreted [3]: 64% | bioavailability [4]: ≤ 30% | Drug metabolism [5]: Metabolite_Detected | Cmax [6]: 742 ng/mL | AUCt [7]: 2040 ng·h/mL | Cmax [8]: 20500 ng/mL | beta t1/2 [9]: 12 min | Cmax [10]: 11050 ng/mL | Tmax [11]: 24 min | AUCt [12]: 6500 ng·h/mL | Tmax [13]: 42 min | Tmax [14]: 42 min | Tmax [15]: 126 min | Cmax [16]: 4620 ng/mL | Tmax [17]: 42 min | Tmax [18]: 84 min | AUCt [19]: 15950 ng·h/mL | AUCt [20]: 14100 ng·h/mL

CC(=O)Oc1ccccc1C(=O)Nc1ncc(Cl)s1
Drug metabolism [21]: Metabolite_Detected | beta t1/2 [22]: 180 min | Cmax [23]: 101 ng/mL | AUCt [24]: 130 ng·h/mL | Tmax [25]: 15 to 30 min | Cmax [26]: 2080 ng/mL | AUCt [27]: 10040 ng·h/mL | beta t1/2 [28]: 368 min | F [29]: 1% | Drug metabolism [30]: Metabolite_Detected | beta t1/2 [31]: 40.2 min | Drug metabolism [32]: Metabolite_Detected | Cmax [33]: 9980 ng/mL | AUCt [34]: 3480 ng·h/mL | Cmax [35]: 17300 ng/mL | AUCt [36]: 19400 ng·h/mL | beta t1/2 [37]: 150 to 192 min | Drug metabolism [38]: Metabolite_Detected | Drug metabolism [39]: Metabolite_Detected | Tmax [40]: 15 to 60 min

O=C(Nc1ncc(Cl)s1)c1ccccc1O
Drug metabolism [41]: Metabolite_Detected | Drug metabolism [42]: Metabolite_Detected
